Consider nine compounds from ChEMBL document CHEMBL1153592, “1,8-Naphthyridine-3-carboxamide derivatives with anticancer and anti-inflammatory activity” (Eur J Med Chem, 2009).

Data set [1] relates to PA-1. The data set is described as follows: Cytotoxicity against human PA1 cells at 10 uM after 72 hrs by MTT assay. It counts as functional, cell-based. A digest of the protocol: (§1)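 Three-day MTT screen with 5000–10,000 cells/well and 72 h compound exposure at the top screening concentration. After 3 h of MTT uptake, lysis with 10% SDS–0.01 N HCl, then A540 read after 1 h. % cytotoxicity = (1 − X/R1)×100, where X is treated minus blank absorbance and R1 is untreated control absorbance.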
On the technique in general: Tetrazolium assays rely on reduction of a dye to a coloured formazan, in cell work by metabolically active cells.

Data set [2] concerns DU-145. The data set is described as follows: Cytotoxicity against human DU145 cells at 10 uM after 72 hrs by MTT assay. It counts as functional, cell-based. A digest of the protocol: as §1
For data set [3], the system named is KB. The data set is described as follows: Cytotoxicity against human KB cells at 10 uM after 72 hrs by MTT assay. It counts as functional, cell-based. The method in brief: as §1
The test system of data set [4] is SW-620. The data set is described as follows: Cytotoxicity against human SW620 cells at 10 uM after 72 hrs by MTT assay. The class given is functional, cell-based. The method in brief: as §1
Data set [5] deals with HBL-100. The data set is described as follows: Cytotoxicity against human HBL100 cells at 10 uM after 72 hrs by MTT assay. The class given is functional, cell-based. A digest of the protocol:
as §1

Data set [6] has as its system A549. The data set is described as follows: Cytotoxicity against human A549 cells at 10 uM after 72 hrs by MTT assay. It counts as functional, cell-based. The method in brief: as §1
Data set [7] concerns MIA PaCa-2. The data set is described as follows: Cytotoxicity against human MIAPaCa2 cells at 10 uM after 72 hrs by MTT assay. The class given is functional, cell-based. A digest of the protocol: as §1
Data set [8] has as its system K562. The data set is described as follows: Cytotoxicity against human K562 cells at 10 uM after 72 hrs by MTT assay. It counts as functional, cell-based. A digest of the protocol:
as §1

Data set [9] relates to ECV-304. The data set is described as follows: Cytotoxicity against human ECV304 cells at 10 uM after 72 hrs by MTT assay. It counts as functional, cell-based. A digest of the protocol: as §1
Data set [10] can be described thus: Cytotoxicity against mouse NIH/3T3 cells at 10 uM after 72 hrs by MTT assay. The class given is cell-based. Conditions: nih3t3, 72 h. The method in brief: as §1
Data set [11] has as its system PA-1. The data set is described as follows: Cytotoxicity against human PA1 cells after 72 hrs by MTT assay. It counts as functional, cell-based. Conditions: PA-1, 72 h.
Data set [12] deals with DU-145. The data set is described as follows: Cytotoxicity against human DU145 cells after 72 hrs by MTT assay. The class given is functional, cell-based. Conditions: DU-145, 72 h.
In data set [13] the test system is KB. The data set is described as follows: Cytotoxicity against human KB cells after 72 hrs by MTT assay. The class given is functional, cell-based.
Data set [14] has as its system SW-620. The data set is described as follows: Cytotoxicity against human SW620 cells after 72 hrs by MTT assay. The class given is functional, cell-based. Conditions: SW-620, 72 h.
Data set [15] relates to HBL-100. The data set is described as follows: Cytotoxicity against human HBL100 cells after 72 hrs by MTT assay. It counts as functional, cell-based. Conditions: HBL-100, 72 h.
Data set [16] deals with A549. The data set is described as follows: Cytotoxicity against human A549 cells after 72 hrs by MTT assay. The class given is functional, cell-based. Conditions: A549, 72 h.
Data set [17] concerns MIA PaCa-2. The data set is described as follows: Cytotoxicity against human MIAPaCa2 cells after 72 hrs by MTT assay. It counts as functional, cell-based. Conditions: MIA PaCa-2, 72 h.
In data set [18] the test system is K562. The data set is described as follows: Cytotoxicity against human K562 cells after 72 hrs by MTT assay. It counts as functional, cell-based. Conditions: K562, 72 h.
Data set [19] has as its system ECV-304. The data set is described as follows: Cytotoxicity against human ECV304 cells after 72 hrs by MTT assay. The class given is functional, cell-based. Conditions: Homo sapiens, ECV-304, 72 h; read-out: IC50.
Data set [20] in a line: Cytotoxicity against mouse NIH/3T3 cells after 72 hrs by MTT assay. It counts as cell-based, NIH3T3.
The nature of data set [21]: Antiinflammatory activity in C57BL/6 mouse DC assessed as inhibition of LPS-induced IL1-beta production at 1 ug/ml after 24 hrs by ELISA. It counts as functional. The method in brief: (§2)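 Dendritic cells grown from femoral bone marrow of 8–12-week-old C57BL/6 mice in RPMI-1640 with 10% FBS and 20 ng/ml rmGM-CSF at 37 °C, 5% CO2. Day-6 immature DCs were stimulated with 10 ng/ml LPS plus compound for 24 h. Supernatant cytokine/chemokine measured by ELISA (pg/ml); % change = (B−A)/A×100, versus LPS-stimulated DCs alone.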

The nature of data set [22]: Antiinflammatory activity in C57BL/6 mouse DC assessed as inhibition of LPS-induced IL1-beta production at 0.1 ug/ml after 24 hrs by ELISA. The class given is functional. The method in brief:
as §2
In general terms: ELISA stands for enzyme-linked immunosorbent assay.

Data set [23] can be described thus: Antiinflammatory activity in C57BL/6 mouse DC assessed as inhibition of LPS-induced TNFalpha production at 1 ug/ml after 24 hrs by ELISA. It counts as functional. The method in brief: as §2
Data set [24] in a line: Antiinflammatory activity in C57BL/6 mouse DC assessed as inhibition of LPS-induced TNFalpha production at 0.1 ug/ml after 24 hrs by ELISA. The class given is functional. A digest of the protocol:
as §2

Data set [25] can be described thus: Antiinflammatory activity in C57BL/6 mouse DC assessed as inhibition of LPS-induced IP-10 production at 1 ug/ml after 24 hrs by ELISA. The class given is functional. A digest of the protocol: as §2
The nature of data set [26]: Antiinflammatory activity in C57BL/6 mouse DC assessed as inhibition of LPS-induced IP-10 production at 0.1 ug/ml after 24 hrs by ELISA. It counts as functional. The method in brief: as §2
The nature of data set [27]: Antiinflammatory activity in C57BL/6 mouse DC assessed as inhibition of LPS-induced IL-6 production at 1 ug/ml after 24 hrs by ELISA. It counts as functional. The method in brief: as §2
Data set [28] can be described thus: Antiinflammatory activity in C57BL/6 mouse DC assessed as inhibition of LPS-induced IL-6 production at 0.1 ug/ml after 24 hrs by ELISA. It counts as functional. The method in brief:
as §2

Calls of active or inactive are those of the source. The rule behind the calls is not given here.

`C#CCn1cc(C(=O)NC(C(=O)Nc2ccccc2)c2ccccc2)c(=O)c2cc(F)c(N3CCCC3)nc21` (centres undefined): the result in [1], in [2], in data set [3], in data set [4], in data set [5] and in data set [6] was inactive. The outcome in data set [7], in [8] and in data set [9] was inactive. Besides, the Activity entry in data set [10] is “Not Active”.

With `C#CCn1cc(C(=O)NC(C(=O)NC2CCCCC2)c2ccccc2)c(=O)c2cccnc21` (centres undefined), the result in data set [1], in data set [2], in data set [3], in data set [4], in [5] and in [6] was inactive. Besides, the result in [7], in data set [8] and in data set [9] was inactive. Further, in data set [10], the Activity result is recorded as “Not Active”.

As a reminder, the IC50 is the concentration that inhibits the measured activity by half. On to `C#CCn1cc(C(=O)NC(CC(=O)Nc2ccccc2)c2ccccc2)c(=O)c2cccnc21` (centres undefined), for which the IC50 in data set [11] is more than 10 µM; in data set [12] it was 7.2 µM; in data set [13] it was more than 10 µM; in data set [14] it was more than 10 µM; in [15], more than 10 µM; in [16], more than 10 µM. Moreover, the IC50 in [17] was more than 10 µM; in [18] it was more than 10 µM; in data set [19], more than 10 µM; in [20] (nih3t3), “Not Active”. The “inhibition (INH)” value in [21] is given as 78.5%; in data set [22], 75.1%; in data set [23], 29.7%; in data set [24], 19.1%; in [25], 33.1%; in data set [26] it was 31.7%.

Consider `C#CCn1cc(C(=O)NC(C(=O)NC2CCCC2)c2ccccc2)c(=O)c2ccc(Cl)nc21` (centres undefined), for which the result in data set [1], in data set [2], in data set [3], in [4], in [5] and in data set [6] was inactive. The outcome in data set [7], in data set [8] and in data set [9] was inactive. For the same compound, the Activity entry in [10] is “Not Active”.

With `C#CCn1cc(C(=O)NC(CC(=O)NC2CCCC2)c2ccccc2)c(=O)c2cccnc21` (centres undefined), the outcome in [1], in data set [2], in data set [3], in data set [4], in [5] and in [6] was inactive. The result in data set [7], in data set [8] and in [9] was inactive. For the same compound, the Activity result in data set [10] is “Not Active”. The “inhibition (INH)” value was found to be 52.1% in data set [21]; 62.4% in data set [22]; 34.7% in data set [23]; 19.3% in data set [24]; 25% in data set [25]; 38.8% in [26].

With `C#CCn1cc(C(=O)NC(CC(=O)NC2CCCCC2)c2ccccc2)c(=O)c2cccnc21` (centres undefined), the outcome in [1], in data set [2], in data set [3], in data set [4], in data set [5] and in [6] was inactive. The result in data set [7], in data set [8] and in [9] was inactive. In addition, in [10], the Activity entry is “Not Active”.

With `C#CCn1cc(C(=O)NC(CC(=O)Nc2ccccn2)c2ccccc2)c(=O)c2cccnc21` (centres undefined), the outcome in data set [1], in [2], in data set [3], in [4], in [5] and in data set [6] was inactive. Also, the result in [7], in data set [8] and in data set [9] was inactive. The Activity result in [10] was “Not Active”. Further, the “inhibition (INH)” value in data set [21] was found to be 50.1%; in [22], 34.1%; in data set [27], 74.9%; in [28], 74.4%.

Take `C#CCn1cc(C(=O)NC(CC(=O)Nc2ccccc2)c2ccccc2)c(=O)c2cc(F)c(Cl)nc21` (centres undefined): the 50% inhibitory concentration (IC50) in [11] was 2.1 µM; in data set [12] it was 5.9 µM; in data set [13], more than 10 µM; in [14], 5.7 µM; in [15], 9.3 µM; in data set [16], more than 10 µM. In addition, the IC50 was 6.9 µM in data set [17]; 6.6 µM in [18]; more than 10 µM in data set [19]; 9.7 µM in data set [20] (Mus musculus, NIH3T3, 72 h, read-out: IC50). The “inhibition (INH)” value in [21] came to 106.8%; in data set [22], 84.8%; in [27], 96%; in data set [28], 60%; in data set [23] it was 99%; in data set [24] it was 80%. Besides, the “inhibition (INH)” value in data set [25] is given as 102.4%; in data set [26], 17.3%.

In the case of `C#CCn1cc(C(=O)NC(C(=O)NC2CCCCC2)c2ccccc2)c(=O)c2ccc(Cl)nc21` (centres undefined), the outcome in [1], in data set [2], in data set [3], in [4], in data set [5] and in [6] was inactive. Moreover, the result in [7], in [8] and in data set [9] was inactive. The Activity result in data set [10] is given as “Not Active”.
